Hits are enriched below; roughly 3.8% of the tested compounds scored in any of these assays.
ANO1 activ – activators or potentiators of mouse TMEM16A chloride channel; actives 0.3% (n = 340,000); Q8BHY3; B-score at 10 µM; HEK293 TMEM16A/YFP-H148Q/I152L, iodide quench fluorescence; hits give low values; AID 623877;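 active = fluorescence-ratio B-score plate-corrected deviation score at least 3 library SD below zero, with starting fluorescence score within 5 deviations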;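 note: channel opened by trigger with iodide after compound preincubation; score built on the fluorescence ratio of max minus min over baseline; more negative score means more quench and so TMEM16A activation or potentiation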
CSC inhib – blocks cancer stem cells | cancer stem cell-like cells viability, luminescence | inhibition, % at 7.5 µM | actives 1.1% (n = 300,000); in the data active = inhibition above about 75%; tested in HMLE shEcad cells
ANO1 block – inhibitors of mouse TMEM16A calcium-activated chloride channel; Q8BHY3; HEK293 TMEM16A/YFP iodide influx fluorescence, ionomycin; normalized B-score (activity score, 25-100; higher = stronger inhibition) at 10 µM; actives 1.2% (n = 310,000); AID 588511;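 active = ratio plate-corrected score three or more library SD toward inhibition, starting fluorescence score within five deviations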;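 note: score derived from kinetic fluorescence span divided by baseline fluorescence per well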
Beta cell apopt – beta cell apoptosis inhibition; INS-1E cytokine-induced death, ATP luminescence, 48 h; percent of positive-control rescue, neutral wells zero; protection from apoptosis, % (no concentration beside the values); actives 0.8% (n = 300,000); AID 435005;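 active = Every replicate reaches about 75%, or at least half do and their mean reaches it too, limit read from the data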;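 note: 0% = cytokine-treated negative control wells and 100% = positive control rescue; higher means more ATP so stronger rescue from cytokine killing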
MC4R antagonist – antagonists of human melanocortin 4 receptor (MC4R); MC4R-expressing cells, MTII-stimulated cAMP, LANCE TR-FRET; actives 0.48% (n = 360,000); inhibition, % at 6.5 µM; P32245;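 active = inhibition above its plate's cutoff, the mean of tested wells on that plate plus 3 SD, cut at about 29% in these data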;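 note: 0% = Melanotan II alone and 100% = Melanotan II plus saturating MCL0020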
Target sequence (P32245 whole entry, looked up): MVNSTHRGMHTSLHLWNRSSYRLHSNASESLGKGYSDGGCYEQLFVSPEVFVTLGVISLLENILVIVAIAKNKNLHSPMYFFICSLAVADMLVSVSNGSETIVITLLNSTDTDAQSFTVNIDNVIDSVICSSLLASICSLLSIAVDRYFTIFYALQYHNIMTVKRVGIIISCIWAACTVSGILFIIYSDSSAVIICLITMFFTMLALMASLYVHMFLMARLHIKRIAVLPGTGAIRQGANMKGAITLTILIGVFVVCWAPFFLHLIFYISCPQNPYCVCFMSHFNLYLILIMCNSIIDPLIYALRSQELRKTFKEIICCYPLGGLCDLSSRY
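Assay system: U2OS-MC4R stable cell line; Also added: Melanotan II; Technique: Eu-cAMP/anti-cAMP TR-FRET, emission 671 nm; Times: 30-min compound, 1-h challenge, 1-h detection, room temperature.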
MC4R ag barr – human MC4R agonism via beta-arrestin; P32245; U2OS MC4R beta-arrestin complementation, luminescence; percent of melanotan II response, DMSO zero; activation, % at 8.9 µM; actives 0.98% (n = 360,000); AID 540308;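 active = activation above a per-plate cutoff, the mean activation of sample wells on that plate plus 3 SD, cut at about 8% in these data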
* hit, by the source's call; i = inactive; ? = inconclusive; · = not tested or not shown.

SMILES | ANO1 activ | CSC inhib | ANO1 block | Beta cell apopt | MC4R antagonist | MC4R ag barr
O=C1[C@@H](Oc2ccccc2)[C@@H](c2cccnc2)N1c1ccccc1 | i | · | · | · | 5 | -1
Cc1ccc(C(=O)Nc2nc(C)c(C(=O)Nc3ccc4c(c3)CCC4)s2)cc1 | i | 81* | i | 14 | -24 | -4
CCS(=O)(=O)n1nc(-c2ccc(Cl)cc2)nc1SCc1ccccc1 | · | -11 | 25* | -2 | · | ·
CC1CCCCC12NC(=O)N(CC(=O)N1CCN(S(=O)(=O)Cc3ccccc3)CC1)C2=O (stereo unspecified) | i | 8 | · | 1 | 10 | -2
Fc1cc2[nH]c(=S)[nH]c2c(Br)c1N1CCSCC1 | · | -2 | i | 5 | 1 | 0
NC(=O)CC(NC(=O)c1ccccc1)c1ccc(N2CCCCCCC2)c([N+](=O)[O-])c1 (stereo unspecified) | i | 3 | i | -4 | -4 | -1
COc1ccc(S(=O)(=O)/N=C2\C=C(Nc3ccc(O)cc3)C(=O)c3ccccc32)cc1 | i | · | i | 111* | -41 | -1
COc1ccc(CC(=O)Nc2ccc(/C(C)=N\NC(=O)c3ccc(Br)o3)cc2)cc1 | i | · | · | · | 7 | -2
CC(=O)c1ccc(N2CCN(c3ccc(S(=O)(=O)NCCCN(C)C)cc3[N+](=O)[O-])CC2)cc1 | i | 82* | i | 22 | 4 | -2
c1ccc2c(c1)CCN(c1ncnc3c1[nH]c1ccccc13)C2 | i | -7 | 100* | 7 | 9 | -2
CSc1ccc(S(=O)(=O)N2CCC(C(=O)NC3CC3)CC2)cc1 | i | -20 | i | 0 | 22 | 1
CCOC(=O)c1cc2cc(OCc3ccccc3)ccc2nc1C | i | 19 | i | -1 | 17 | -1
CC(C)(c1cc(Br)c(O)c(Br)c1)c1cc(Br)c(O)c(Br)c1 | i | 103* | · | 9 | 2 | -1
COc1ccc(OCC(=O)N2CCc3ccccc32)c([N+](=O)[O-])c1 | · | · | · | · | 7 | 0
Cc1cc(O)c2c(c1)C(=O)c1cc(O)cc(O)c1C2=O | i | 29 | 100* | · | -13 | 2
O=[N+]([O-])c1ccc(S(=O)(=O)c2ccccc2)nc1 | i | 102* | i | 106* | 5 | -4
COc1ccc(CN2CCC[C@]3(N[C@H](c4ccccc4)[C@@H]4C(=O)N(C)C(=O)[C@@H]43)C2=O)cc1 | · | · | · | · | 1 | 3
COc1ccc2c(c1)C(C)=CC(C)(C)N2S(=O)(=O)c1ccc(Br)cc1 | i | -9 | i | 39 | -13 | -1
O=C1S/C(=C\c2ccc(O)c([N+](=O)[O-])c2)C(=O)N1c1ccccc1Cl | i | 31 | 100* | 29 | 1 | -3
COc1cc(/C=c2\sc3n(c2=O)C(c2ccccc2)C(c2ccccc2)=NN=3)ccc1O (stereo unspecified) | i | 103* | i | 14 | 11 | -3
NC(=O)CC(NC(=O)c1cccc(Br)c1)c1ccc(NC2CCN(Cc3ccccc3)CC2)c([N+](=O)[O-])c1 (stereo unspecified) | i | -3 | i | 4 | 7 | -1
CCCC(O)(c1ccc(Br)cc1)C(CN1CCOCC1)c1ccc(Cl)cc1 (stereo unspecified) | i | 93* | i | 13 | 8 | 1
CC(C)Oc1ccc(CNC(=O)CC(c2ccccc2)c2cc(Cl)ccc2O)cc1 (stereo unspecified) | i | 97* | 100* | 15 | 10 | 9.3*
Cc1[nH]ncc1-c1ccccc1Cl | i | -3 | i | -6 | 7 | -1
Cc1onc(-c2ccccc2)c1C(=O)NNC(=S)NC(=O)c1ccc(Br)cc1 | i | 28 | 100* | -2 | 4 | -6
SMILES | ANO1 activ | CSC inhib | ANO1 block | Beta cell apopt | MC4R antagonist | MC4R ag barr
C=CC[C@H](CC(=O)N[C@H](CO)Cc1ccccc1)C(=O)N[C@H](COC(=O)[C@@H](CC=C)CC(=O)OC(C)(C)C)Cc1c[nH]c2ccccc12 | i | 0 | · | 8 | 11 | 8.3*
CCN1CCC[C@H]1CNCCCn1cnc2c(SC)ncnc21 | · | · | · | · | 13 | 1
CNC[C@H](CC1CCCCC1)NC[C@H](CO)NCCc1cccc(C(F)(F)F)c1 | i | 132* | i | 36 | 1 | 1
COc1ccc(OCCCC(=O)N2CCCc3ccccc32)cc1 | -6.4* | · | i | -5 | 2 | -4
Cc1ccc(CN2C(=O)/C(=C\c3ccc(C(=O)NCc4cccnc4)cc3)Oc3ccccc32)cc1 | · | 108* | i | 99* | · | ·
COc1cc([N+](=O)[O-])ccc1-c1ccc(/C=N\n2cnnc2)o1 | i | -11 | i | 7 | -4 | -2
COc1cccc(N2CCN(Cc3nc4ccccc4c(=O)[nH]3)CC2)c1 | i | -13 | i | · | 4 | 0
O=C(CN1c2cccc3cccc(c23)S1(=O)=O)Nc1ccc(F)c(F)c1F | -5.1* | -3 | · | -8 | 0 | 2
CCN(CC)c1ccc(/C=N/NC(=O)CCC(=O)NCc2ccccc2)c(O)c1 | i | 82* | i | 98* | -6 | 4
CC(C)(C)c1ccc(-n2ncc3c2CCCC3NC(=O)c2ccncc2)cc1 (stereo unspecified) | i | -7 | i | 23 | -3 | -3
CCCN(CCC)Cc1cc2ccccc2c2c1COC2 | i | -9 | i | 3 | 1 | 2
Oc1c(CN2CCN(c3ccccn3)CC2)cc(Cl)c2cccnc12 | i | ? | i | 109* | -3 | -5
CC(NC(=O)Nc1nnc(C(F)(F)F)s1)(C(F)(F)F)C(F)(F)F | i | 2 | 100* | 120* | 4 | 1
O=[N+]([O-])c1ccc2[nH]c(O)c(N=Nc3ccc(F)cc3)c2c1 | i | 1 | i | 3 | 12 | 0
CCOC(=O)CSc1nnc2n(C3CCCCC3)c(=O)c3c4c(sc3n12)CCCC4 | i | 1 | i | -4 | 2 | -1
COc1ccc(/C=N/NC(=O)COc2ccc(Cl)cc2Cl)cc1Cn1nc(C)cc1C | i | 12 | i | 6 | -3 | 18*

Compound activity (PubChem BioAssay)
